These results are taken from paper PMC11327602 (Heliyon, 2024).

“And” between values parts separate entries of the source, which are not always exact repeats. Equal values may be shown once.

By IC50 is commonly meant the concentration needed to halve the response being measured.

Assay [1] has as its target Bacillus Pasteurii urease (Sporosarcina pasteurii, UniProt P41020). Kind of assay: Urease inhibition assay. To be noted: Enzyme (SEM ±) B.P Urease, IC50, mean ± SEM, 3 experiments. The format is biochemical.
In assay [2] the target is α-Glucosidase (Saccharomyces cerevisiae, UniProt P53341). The experiment in a line: α-Glucosidase inhibition assay. The format is biochemical. Summed up:
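Test compound (200–800 μg/mL) pre-incubated 5 min at 37 °C with 2 % w/v starch (sucrose) solution in 0.2 M Tris buffer, pH 8.0. 5 mM p-nitrophenyl-α-D-glucopyranoside added intermittently, then α-glucosidase (1 U/mL), 40 min at 35 °C. Stopped with […]; absorbance read at 405 nm. % inhibition = (control − sample)/control × 100; samples above 50 % taken to IC50.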

Assay [3] is described as follows: DPPH free radical scavenging activity. Particulars: for IC50: read-out: DPPH scavenging IC50.
For assay [4], the target named is jack bean urease (Canavalia ensiformis, UniProt P07374). Kind of assay: Urease inhibition assay. Format: biochemical. To be noted: for IC50: Enzyme (SEM ±) J.B Urease, IC50, mean ± SEM, 3 experiments.
Chain of jack bean urease (P07374 whole entry, looked up): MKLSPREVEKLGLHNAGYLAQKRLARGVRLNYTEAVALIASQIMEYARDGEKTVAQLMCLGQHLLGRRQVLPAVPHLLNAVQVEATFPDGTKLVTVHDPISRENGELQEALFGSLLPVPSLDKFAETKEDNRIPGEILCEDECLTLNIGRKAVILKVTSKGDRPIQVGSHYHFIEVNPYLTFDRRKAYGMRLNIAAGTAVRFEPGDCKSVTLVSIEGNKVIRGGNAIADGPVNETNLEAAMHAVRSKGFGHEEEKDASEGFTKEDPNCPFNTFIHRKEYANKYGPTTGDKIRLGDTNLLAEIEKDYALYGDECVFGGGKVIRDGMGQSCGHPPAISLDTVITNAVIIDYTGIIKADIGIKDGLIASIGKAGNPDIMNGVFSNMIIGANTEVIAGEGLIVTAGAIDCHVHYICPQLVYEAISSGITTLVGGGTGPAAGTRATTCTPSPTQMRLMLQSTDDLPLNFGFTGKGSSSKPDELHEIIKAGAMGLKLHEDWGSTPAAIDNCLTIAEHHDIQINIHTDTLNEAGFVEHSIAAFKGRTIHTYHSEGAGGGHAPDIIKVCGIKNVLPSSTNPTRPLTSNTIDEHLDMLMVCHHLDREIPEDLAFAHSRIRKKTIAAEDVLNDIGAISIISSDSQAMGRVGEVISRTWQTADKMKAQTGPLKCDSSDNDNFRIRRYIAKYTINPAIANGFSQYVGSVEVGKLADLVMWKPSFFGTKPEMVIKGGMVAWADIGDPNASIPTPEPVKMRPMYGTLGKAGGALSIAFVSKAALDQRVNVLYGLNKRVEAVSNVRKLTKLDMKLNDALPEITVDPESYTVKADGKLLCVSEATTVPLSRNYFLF
Assay [5] is described as follows: Superoxide anion scavenging assay. Particulars: for IC50: read-out: superoxide anion scavenging IC50.
The nature of assay [6]: ABTS method. To be noted: for IC50: read-out: ABTS scavenging IC50.

Chain of α-Glucosidase (P53341 whole entry): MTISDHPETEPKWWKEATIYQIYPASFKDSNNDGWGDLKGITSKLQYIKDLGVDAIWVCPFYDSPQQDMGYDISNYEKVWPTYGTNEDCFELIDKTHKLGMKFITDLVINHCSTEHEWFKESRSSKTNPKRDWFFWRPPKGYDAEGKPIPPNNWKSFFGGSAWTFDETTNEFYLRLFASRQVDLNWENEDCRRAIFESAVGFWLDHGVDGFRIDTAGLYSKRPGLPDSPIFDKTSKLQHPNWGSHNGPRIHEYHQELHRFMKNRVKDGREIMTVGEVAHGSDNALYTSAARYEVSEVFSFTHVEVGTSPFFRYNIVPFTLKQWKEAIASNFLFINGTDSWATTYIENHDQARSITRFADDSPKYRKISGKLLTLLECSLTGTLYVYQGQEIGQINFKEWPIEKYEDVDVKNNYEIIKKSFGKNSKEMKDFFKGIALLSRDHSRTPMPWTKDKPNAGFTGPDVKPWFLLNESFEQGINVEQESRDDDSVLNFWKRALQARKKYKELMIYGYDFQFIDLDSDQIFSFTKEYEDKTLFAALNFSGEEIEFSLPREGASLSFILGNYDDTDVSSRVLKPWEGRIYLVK
Chain of Bacillus Pasteurii urease (P41020 whole entry): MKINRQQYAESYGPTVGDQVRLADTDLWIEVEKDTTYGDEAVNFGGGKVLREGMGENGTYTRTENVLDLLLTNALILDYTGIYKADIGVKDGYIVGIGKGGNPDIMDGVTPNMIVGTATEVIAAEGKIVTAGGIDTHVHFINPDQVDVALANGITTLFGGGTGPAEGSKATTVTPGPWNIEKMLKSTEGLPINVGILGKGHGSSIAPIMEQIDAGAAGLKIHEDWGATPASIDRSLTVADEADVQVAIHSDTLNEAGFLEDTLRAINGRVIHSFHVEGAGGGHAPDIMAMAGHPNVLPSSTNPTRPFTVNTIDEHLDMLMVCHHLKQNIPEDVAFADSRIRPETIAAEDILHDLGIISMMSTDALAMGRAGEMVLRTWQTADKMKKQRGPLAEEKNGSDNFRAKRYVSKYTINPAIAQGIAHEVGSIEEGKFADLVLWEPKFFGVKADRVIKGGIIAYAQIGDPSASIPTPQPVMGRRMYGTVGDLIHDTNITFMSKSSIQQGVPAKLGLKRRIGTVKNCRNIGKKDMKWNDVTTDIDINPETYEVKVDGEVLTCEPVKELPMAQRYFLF
Chain of Bacillus Pasteurii urease (P41021 whole entry partner): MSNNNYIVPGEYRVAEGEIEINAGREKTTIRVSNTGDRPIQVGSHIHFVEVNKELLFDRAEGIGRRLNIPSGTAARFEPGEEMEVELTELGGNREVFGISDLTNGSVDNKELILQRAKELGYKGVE
Chain of Bacillus Pasteurii urease (P41022 whole entry partner): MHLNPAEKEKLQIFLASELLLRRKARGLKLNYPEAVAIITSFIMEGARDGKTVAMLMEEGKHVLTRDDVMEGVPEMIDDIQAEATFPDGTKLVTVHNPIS

Consider `CN(c1nccs1)S(=O)(=O)c1ccc([N+](=O)[O-])cc1` [Compound 39, N-Methyl-4-nitro-N-(thiazol-2-yl)benzenesulfonamide], for which the half-maximal inhibitory concentration (IC50) in assay [1] was 43.71 ± 0.13 µM; in assay [3], 43.02 ± 0.13 µM; in assay [4] it was 38.17 ± 0.01 µM; in assay [5], 54.1 ± 0.55 µM; in assay [6], 36.09 ± 0.15 µM. Also, in assay [2], the “Type of Inhibition (α-glucosidase and α-amylase)” value (shortened to “Type of Inhibition”) is “Non-competitive”. Besides, in assay [2], the “inhibition against both enzymes (α-glucosidase and α-amylase), in words” value (“inhibition against both enzymes” below) is recorded as “weak inhibition”. For the same compound, the “DPPH % Scavenging” value in assay [3] (25 μM) stood at 15.04 ± 0.05%; in assay [3] (50 μM), 55.02 ± 0.08%; in assay [3] (75 μM), 77.08 ± 0.11%; in assay [3] (100 μM) it was 91.01 ± 0.34%. The “Types of inhibition (urease)” value in assay [4] was “Non-competitive”. The “superoxide anion % scavenging” value in assay [5] (25 μM) was found to be 22.2 ± 0.01%; in assay [5] (50 μM), 48.5 ± 0.17%; in assay [5] (75 μM) it was 71.4 ± 0.34%; in assay [5] (100 μM) it was 93.8 ± 0.11%. The “ABTS % Scavenging” value was 24.02 ± 0.05% in assay [6] (10 μM); 39.01 ± 0.3% in assay [6] (20 μM); 47.06 ± 0.1% in assay [6] (30 μM); 72.11 ± 0.09% in assay [6] (40 μM); 102.03 ± 0.01% in assay [6] (50 μM).
Take `C=CCN(c1nccs1)S(=O)(=O)c1ccc(Cl)cc1` [Compound 30, N-Allyl-4-chloro-N-(thiazol-2-yl)benzenesulfonamide]: the IC50 in assay [1] stood at 32.3 ± 0.37 µM; in assay [3], 52.3 ± 0.21 µM; in assay [4] it was 28.1 ± 0.35 µM; in assay [5], 43 ± 0.09 µM; in assay [6], 37.6 ± 0.01 µM. Further, the “Type of Inhibition” value in assay [2] was “Non-competitive”. In addition, the “DPPH % Scavenging” value stood at 38.5 ± 0.19% in assay [3] (25 μM), 46.1 ± 0.11% in assay [3] (50 μM), 77.2 ± 0.13% in assay [3] (75 μM) and 81.2 ± 0.15% in assay [3] (100 μM). Moreover, the “Types of inhibition (urease)” value in assay [4] was “Non-competitive”. Besides, the “superoxide anion % scavenging” value in assay [5] (25 μM) was 29 ± 0.34%; in assay [5] (50 μM), 63 ± 0.01%; in assay [5] (75 μM) it was 79 ± 0.11%; in assay [5] (100 μM), 87 ± 0.21%. Moreover, the “ABTS % Scavenging” value in assay [6] (10 μM) worked out at 23.11 ± 0.02%; in assay [6] (20 μM), 40.3 ± 0.53%; in assay [6] (30 μM), 46.01 ± 0.19%; in assay [6] (40 μM), 59.5 ± 0.20%; in assay [6] (50 μM) it was 87.11 ± 0.15%.
Take `CN(c1nccs1)S(=O)(=O)c1ccc(Br)cc1` [Compound 35, 4-Bromo-N-methyl-N-(thiazol-2-yl)benzenesulfonamide]: the IC50 in assay [1] is 20.21 ± 0.19 µM; in assay [3] it was 53.1 ± 0.11 µM; in assay [4], 18.7 µM; in assay [5] it was ~38 µM and 38 µM; in assay [6] it was 38.01 ± 0.13 µM. Besides, the “Type of Inhibition” value in assay [2] is given as “Competitive”. Also, the “inhibition against both enzymes” value in assay [2] was “weak inhibition”. Besides, the “DPPH % Scavenging” value in assay [3] (25 μM) stood at 28.1 ± 0.04%; in assay [3] (50 μM) it was 34.4 ± 0.8%; in assay [3] (75 μM), 61.5 ± 0.03%; in assay [3] (100 μM) it was 89.1 ± 0.6%. Moreover, the “Types of inhibition (urease)” value in assay [4] was “Competitive”. The “superoxide anion % scavenging” value in assay [5] (25 μM) amounted to 27 ± 0.12%; in assay [5] (50 μM), 53 ± 0.05%; in assay [5] (75 μM) it was 64 ± 0.04%; in assay [5] (100 μM), 89 ± 0.28%. For the same compound, the “ABTS % Scavenging” value amounted to 33.02 ± 0.08% in assay [6] (10 μM); 31.05 ± 0.01% in assay [6] (20 μM); 43.01 ± 0.03% in assay [6] (30 μM); 62.2 ± 0.09% in assay [6] (40 μM); 105.13 ± 0.11% in assay [6] (50 μM).
`Cc1ccc(S(=O)(=O)N(Cc2ccccc2)c2nccs2)cc1` [Compound 19, N-Benzyl-4-methyl-N-(thiazol-2-yl)benzenesulfonamide]: the IC50 in assay [1] worked out at 29.05 ± 0.01 µM; in assay [3] it was 40.01 ± 0.01 µM; in assay [4], 26.15 ± 0.02 µM; in assay [5] it was 42 ± 0.15 µM; in assay [6], 37.01 ± 0.04 µM. Besides, in assay [2], the “Type of Inhibition” value is “Competitive”. In addition, the “DPPH % Scavenging” value in assay [3] (25 μM) was 39.1 ± 0.2%; in assay [3] (50 μM), 65.8 ± 0.03%; in assay [3] (75 μM) it was 89.6 ± 0.11%; in assay [3] (100 μM) it was 95.1 ± 0.41%. In addition, the “Types of inhibition (urease)” value in assay [4] is “Competitive”. In addition, the “superoxide anion % scavenging” value is on record as 32 ± 0.07% in assay [5] (25 μM), 59 ± 0.25% in assay [5] (50 μM), 80 ± 0.11% in assay [5] (75 μM) and 88 ± 0.01% in assay [5] (100 μM). Moreover, the “ABTS % Scavenging” value is listed as 18.01 ± 0.09% in assay [6] (10 μM); 37.05 ± 0.04% in assay [6] (20 μM); 41.09 ± 0.01% in assay [6] (30 μM); 69.02 ± 0.03% in assay [6] (40 μM); 89.03 ± 0.91% in assay [6] (50 μM).
With `Cc1ccc(S(=O)(=O)N(C)c2nccs2)cc1` [Compound 33, N,4-Dimethyl-N-(thiazol-2-yl)benzenesulfonamide], the IC50 is 25.09 ± 0.14 µM in assay [1]; ~34.4 µM and 34.4 µM in assay [3]; 22.1 ± 0.29 µM in assay [4]; 38 ± 0.55 µM in assay [5]; about 35.1 µM in assay [6]. Besides, the “Type of Inhibition” value in assay [2] was “Competitive”. Further, the “inhibition against both enzymes” value in assay [2] is “weak inhibition”. In addition, the “DPPH % Scavenging” value is reported as 30.2 ± 0.2% in assay [3] (25 μM), 37.4 ± 0.1% in assay [3] (50 μM), 65.6 ± 0.01% in assay [3] (75 μM) and 88.3 ± 0.2% in assay [3] (100 μM). The “Types of inhibition (urease)” value in assay [4] was “Non-competitive”. In addition, the “superoxide anion % scavenging” value in assay [5] (25 μM) turned out to be 20 ± 0.01%; in assay [5] (50 μM), 51 ± 0.03%; in assay [5] (75 μM) it was 60 ± 0.15%; in assay [5] (100 μM) it was 99 ± 0.18%. Moreover, the “ABTS % Scavenging” value in assay [6] (10 μM) worked out at 29.02 ± 0.08%; in assay [6] (20 μM), 41.07 ± 0.03%; in assay [6] (30 μM), 49.08 ± 0.01%; in assay [6] (40 μM), 72.02 ± 0.07%.
Turning to `C=CCN(c1nccs1)S(=O)(=O)c1ccc(OC)cc1` [Compound 27, N-allyl-4-methoxy-N-(thiazol-2-yl)benzenesulfonamide], the 50% inhibitory concentration (IC50) was 26.37 ± 0.22 µM in assay [1]; ~39.2 µM and 39.2 µM in assay [3]; 24.1 ± 0.34 µM in assay [4]; 45 ± 0.19 µM in assay [5]; 40.05 ± 0.08 µM in assay [6]. Besides, in assay [2], the “Type of Inhibition” value is on record as “Non-competitive”. For the same compound, the “DPPH % Scavenging” value is listed as 33.2 ± 0.01% in assay [3] (25 μM), 59.6 ± 0.2% in assay [3] (50 μM), 75.4 ± 0.2% in assay [3] (75 μM) and 91.8 ± 0.03% in assay [3] (100 μM). For the same compound, in assay [4], the “Types of inhibition (urease)” value is reported as “Competitive”. Besides, the “superoxide anion % scavenging” value in assay [5] (25 μM) is 25 ± 0.17%; in assay [5] (50 μM), 71 ± 0.25%; in assay [5] (75 μM), 86 ± 0.03%; in assay [5] (100 μM), 93 ± 0.52%. Moreover, the “ABTS % Scavenging” value in assay [6] (10 μM) was determined as 10.02 ± 0.05%; in assay [6] (20 μM), 19.08 ± 0.03%; in assay [6] (30 μM), 43.02 ± 0.09%; in assay [6] (40 μM) it was 70.02 ± 0.11%; in assay [6] (50 μM) it was 93.09 ± 0.02%.
Regarding `CN(c1nccs1)S(=O)(=O)c1ccccc1` [Compound 36, N-Methyl-N-(thiazol-2-yl)benzenesulfonamide], the half-maximal inhibitory concentration (IC50) was 17.06 ± 0.03 µM in assay [1]; ~49.3 µM and 49.3 µM in assay [3]; 14.06 ± 0.03 µM in assay [4]; 57.1 ± 0.09 µM in assay [5]; 45.07 ± 0.09 µM in assay [6]. Moreover, the “Type of Inhibition” value in assay [2] is “Non-competitive”. Moreover, in assay [2], the “inhibition against both enzymes” value is “weak inhibition”. Further, the “DPPH % Scavenging” value in assay [3] (25 μM) worked out at 25.3 ± 0.07%; in assay [3] (50 μM), 65.5 ± 0.12%; in assay [3] (75 μM) it was 88.3 ± 0.11%; in assay [3] (100 μM) it was 93.8 ± 0.09%. Besides, the “Types of inhibition (urease)” value in assay [4] is recorded as “Competitive”. For the same compound, the “superoxide anion % scavenging” value in assay [5] (25 μM) was found to be 20.6 ± 0.11%; in assay [5] (50 μM), 43.6 ± 0.12%; in assay [5] (75 μM), 65.1 ± 0.5%; in assay [5] (100 μM) it was 87.5 ± 0.08%. Also, the “ABTS % Scavenging” value was found to be 23.2 ± 0.11% in assay [6] (10 μM); 37.5 ± 0.2% in assay [6] (20 μM); 48.3 ± 0.21% in assay [6] (30 μM); 65.5 ± 0.01% in assay [6] (40 μM); 87.5 ± 0.05% in assay [6] (50 μM).
